Experimental data reported in ChEMBL document CHEMBL5030518, “Phorbol Diesters and 12-Deoxy-16-hydroxyphorbol 13,16-Diesters Induce TGFα Release and Adult Mouse Neurogenesis” (2021).
Activity calls are given as the source filed them. The rule behind the calls is not given here.

Key:
[1] = Induction of TGFalpha release in serum-starved HEK293T cells coexpressing GFP fused mCherry assessed as reduction in mCherry/GFP ratio at 0.5 uM measured up to 180 mins by time-lapse microscopic analysis relative to control; assay type: functional, Homo sapiens, HEK-293T; set-up: scale not given: the % may be the effect or the level left; conditions: time min <=180
Summary of the method: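 HEK293T transfected with mCherry-TGFα-GFP fusion (mCherry N-terminal, GFP C-terminal), left overnight, then serum-starved 30 min in serum-free FluoroBrite DMEM. Compound added at 0.5 µM; live time-lapse imaging over 180 min. Membrane mCherry/GFP ratio normalized to pre-stimulation average; mean normalized ratio, n = 40.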

Brain [2] = assay: Induction of neurogenesis in CD-1 mouse brain assessed as increase in number of proliferative neuronal progenitors at 10 nM, INH administered once daily for 3 days by confocal microscopic analysis; assay type: functional, tissue-based; conditions: time 3.0 day
Summary of the method: (§1)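 Male CD1 mice, 2 months old, received 12 μL/day intranasally for 3 days, given as 3 μL portions alternating nostrils with the neck extended. Vehicle was saline; treatment was randomized and coded. BrdU 100 mg/kg i.p. was given on the last day. BrdU and DCX in the SVZ were detected by immunohistochemistry in every fifth section (6–8 per brain) at 20×, with blinded counting. n = 6/group; t-test versus vehicle.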

Brain [3] = assay: Induction of neurogenesis in CD-1 mouse brain at 100 nM, INH administered once daily for 3 days by confocal microscopic analysis; assay type: functional, tissue-based; conditions: time 3.0 day; summary of the method: as §1
Brain [4] = assay: Induction of neurogenesis in CD-1 mouse brain assessed as increase in number of BrdU labeled proliferating cells at 10 nM, INH administered once daily for 3 days by confocal microscopic analysis; assay type: functional, tissue-based; conditions: time 3.0 day; summary of the method: as §1
Brain [5] = assay: Induction of neurogenesis in CD-1 mouse brain assessed as increase in total neuronal progenitors double cortin cells at 10 nM, INH administered once daily for 3 days by confocal microscopic analysis; assay type: functional, tissue-based; conditions: time 3.0 day; summary of the method: as §1
Neural Progenitor Cell [6] = assay: Induction of cell proliferation in mouse SVZ-derived neural progenitor cells assessed as neurosphere formation at up to 0.5 uM measured after 72 hrs by phase contrast microscopic analysis; assay type: functional, tissue-based; conditions: dose microM <=0.5, time 72.0 hrs
Summary of the method: (§2)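 NPCs were isolated from the SVZ of postnatal day 7 CD1 mice and grown as floating neurospheres with bFGF. Increasing compound concentrations were added at seeding. After 72 h, neurosphere area was measured from phase-contrast images and expressed as % of bFGF-only control. Runs were in triplicate, at least […] independent times; mean ± SEM of nine measurements, two-tailed unpaired t-test.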

Brain [7] = assay: Induction of neurogenesis in CD-1 mouse brain at 5 uM, INH administered once daily for 3 days by confocal microscopic analysis; assay type: functional, tissue-based; conditions: time 3.0 day; summary of the method: as §1
Brain [8] = assay: Induction of neurogenesis in CD-1 mouse brain at 10 nM, INH administered once daily for 3 days by confocal microscopic analysis; assay type: functional, tissue-based; conditions: time 3.0 day; summary of the method: as §1
HEK-293T = assay: Induction of TGFalpha release in serum-starved HEK293T cells coexpressing GFP fused mCherry assessed as reduction in mCherry/GFP ratio at 0.5 uM measured up to 180 mins by time-lapse microscopic analysis; assay type: functional, cell-based; conditions: Homo sapiens, time min <=180
Summary of the method: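 HEK293T cells transfected with an mCherry-TGFα-GFP fusion (mCherry N-terminal, GFP C-terminal) and left overnight. Cells were then serum-starved 30 min in serum-free medium. Compounds were added at 0.5 μM and time-lapse imaging ran for 180 min. Membrane mCherry/GFP ratio was normalized to the pre-stimulation average, and the mean of n = 40 was reported.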

Neural Progenitor Cell [9] = assay: Induction of cell proliferation in mouse SVZ-derived neural progenitor cells assessed as neurosphere formation at up to 5 uM measured after 72 hrs by phase contrast microscopic analysis; assay type: functional, tissue-based; conditions: dose microM <=5, time 72.0 hrs; summary of the method: as §2
Brain [10] = assay: Induction of neurogenesis in CD-1 mouse brain assessed as increase in number of BrdU labeled proliferating cells at 5 uM, INH administered once daily for 3 days by confocal microscopic analysis; assay type: functional, tissue-based; conditions: time 3.0 day
Summary of the method: (§3)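 Healthy 2-month-old male CD1 mice given intranasal solution daily for 3 days, 12 µL/day in saline vehicle (3 µL per delivery, alternating nostrils). BrdU 100 mg/kg i.p. on the last day. SVZ sections immunostained for BrdU and DCX. Positive cells counted blinded in every fifth section (6–8 per brain) at 20×. Values are per mm3; mean ± SEM, n = 6 per group.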

Brain [11] = assay: Induction of neurogenesis in CD-1 mouse brain assessed as increase in number of proliferative neuronal progenitors at 5 uM, INH administered once daily for 3 days by confocal microscopic analysis; assay type: functional, tissue-based; conditions: time 3.0 day; summary of the method: as §3

Row | SMILES | Activity [1] | Activity (HEK-293T) | Activity (Neural Progenitor Cell [9]) | other results
1 | C/C=C(/C)C(=O)O[C@@H]1[C@@H](C)[C@@]2(O)[C@@H](C=C(CO)C[C@]3(O)C(=O)C(C)=C[C@@H]23)[C@@H]2C(C)(C)[C@]12OC(=O)C(C)C | 15% |  |  | 
2 | CC1=C[C@H]2[C@@]3(O)[C@H](C)[C@@H](OC(=O)C(C)C)[C@]4(OC(=O)C(C)C)[C@H]([C@@H]3C=C(CO)C[C@]2(O)C1=O)C4(C)C |  |  |  | Activity (Brain [2]): Active; Activity (Brain [3]): inactive; Activity (Brain [4]): Active; Activity (Brain [5]): Active; Activity (Neural Progenitor Cell [6]): Active; Activity (Brain [7]): inactive; Activity (Brain [8]): Active
3 | CC1=C[C@H]2[C@@]3(O)[C@H](C)C[C@]4(OC(=O)Cc5ccccc5)[C@H]([C@@H]3C=C(CO)C[C@]2(O)C1=O)[C@@]4(C)COC(=O)C(C)C |  | Active | Active | Activity (Neural Progenitor Cell [6]): Active
4 | CC1=C[C@H]2[C@@]3(O)[C@H](C)[C@@H](OC(=O)C(C)C)[C@]4(OC(=O)Cc5ccccc5)[C@H]([C@@H]3C=C(CO)C[C@]2(O)C1=O)C4(C)C | 25% |  |  | 
5 | CC1=C[C@H]2[C@@]3(O)[C@H](C)[C@@H](OC(=O)Cc4ccccc4)[C@]4(OC(=O)Cc5ccccc5)[C@H]([C@@H]3C=C(CO)C[C@]2(O)C1=O)C4(C)C | 25% |  |  | 
6 | CC(=O)O[C@@H]1[C@@H](C)[C@@]2(O)[C@@H](C=C(CO)C[C@]3(O)C(=O)C(C)=C[C@@H]23)[C@@H]2C(C)(C)[C@]12OC(C)=O | 15% |  | Active | Activity (Brain [10]): Active; Activity (Brain [11]): Active
7 | CC1=C[C@H]2[C@@]3(O)[C@H](C)[C@@H](O)[C@]4(O)[C@H]([C@@H]3C=C(CO)C[C@]2(O)C1=O)C4(C)C |  | inactive |  | 
8 | CC1=C[C@H]2[C@@]3(O)[C@H](C)[C@@H](OC(=O)Cc4ccccc4)[C@]4(OC(=O)C(C)C)[C@H]([C@@H]3C=C(CO)C[C@]2(O)C1=O)C4(C)C | 25% |  |  | 
9 | CC1=C[C@H]2[C@@]3(O)[C@H](C)[C@@H](O)[C@]4(OC(=O)C(C)C)[C@H]([C@@H]3C=C(CO)C[C@]2(O)C1=O)C4(C)C |  | inactive | inactive | 
